Cardiac RTF inh = cardiac RTF calcium desensitization | P19429+P45379 | IANBD-labeled cardiac RTF, Ca2+ fluorescence | inhibition, % at 7.15 µM | actives 0.12% (n = 340,000) | AID 493244;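 active = inhibition above the mean inhibition of all tested compounds plus 3 SD, cut at about 17% in these data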;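 note: assay run at fixed EC70 calcium of 1.6 mM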
SUMO Mot1 rescue = inhibitors of SUMOylation pathway: yeast Mot1-301 growth rescue | S. cerevisiae Mot1-301 growth rescue, ATP luminescence, 38.5C; percent above DMSO median, 100 means doubled | growth rescue, % at 18.8 µM | actives 1% (n = 320,000) | AID 2716;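 active = every valid replicate shows activation above 250% relative to neutral control wells; inactive = the rest, any valid replicate at or below 250%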;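 note: OY570 slx delta 5 strain wells were the positive control but not used for scaling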
cardiac RTF act = cardiac RTF calcium sensitization. actives 0.24% (n = 340,000). AID 493008. activation, % at 7.2 µM. P19429+P45379. IANBD-labeled TnC RTF fluorescence at EC20 calcium; 0% EC20 calcium, 100% full calcium;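 active = activation above the mean over all tested compounds plus 3 SD, cut at about 30% in these data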;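 note: rise in fluorescence read as greater calcium sensitivity of cardiac thin filaments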
UCH37 DUB inh = inhibitors of human deubiquitinating enzyme UCH37. actives 0.33% (n = 330,000). purified proteasome/UCH37, Ub-AMC cleavage fluorescence. AID 588478. Q9Y5K5. inhibition, % (concentration not given with the values);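 active = mean inhibition over replicate wells above about 20%, limit read from the data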;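 note: 0% = compound-free wells with enzyme and 100% = wells lacking proteasome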
Target sequence (Q9Y5K5 whole entry, looked up): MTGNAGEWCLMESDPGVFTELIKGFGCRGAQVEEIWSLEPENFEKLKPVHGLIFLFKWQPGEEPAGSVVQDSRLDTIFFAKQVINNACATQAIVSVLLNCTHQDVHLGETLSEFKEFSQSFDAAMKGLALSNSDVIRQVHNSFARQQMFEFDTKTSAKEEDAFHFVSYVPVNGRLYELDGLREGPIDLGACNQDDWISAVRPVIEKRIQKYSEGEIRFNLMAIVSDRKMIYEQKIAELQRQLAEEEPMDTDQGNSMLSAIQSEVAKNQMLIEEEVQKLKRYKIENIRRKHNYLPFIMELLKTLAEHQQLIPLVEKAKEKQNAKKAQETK
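Test system – human UCH37 enzyme supplied as purified proteasome complex · Incubation – 30 min preincubation with enzyme, 25 min cleavage at room temperature · Detection – AMC fluorescence from Ub-AMC cleavage, excitation 355 nm, emission 460 nm · Benchmarks – no-proteasome wells (full inhibition) and compound-free wells (no inhibition)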
Efflux pump inh = blocks antifungal efflux pumps in multiplex yeast assay | S. cerevisiae Candida pump triplex, Nile Red efflux | inhibition, % at 10 µM | actives 0.44% (n = 330,000) | AID 485275;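 active = plate passing quality check with inhibition over a set limit, or well fluorescence over plate mean plus 4 SD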;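 note: Nile Red retained in pooled yeast measured as flow cytometry median fluorescence; 0% = buffer negative control and 100% = Enniatin B positive control; higher means more Nile Red kept so more efflux inhibition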
ARNT-TACC3 inh = disruptors of human ARNT/TACC3 interaction; actives 0.66% (n = 390,000); AlphaScreen His-ARNT PAS-B/GST-TACC3 binding, luminescence; TACC3 fragment carries E629A point mutation; Q9Y6A5; inhibition, % at 9.99 µM;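 active = mean inhibition of replicates at least 50% and at least half of replicates each reaching 50%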;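 note: 0% = complete ARNT plus TACC3 wells and 100% = ARNT alone without TACC3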
Yeast cmpd fluor = flagged as fluorescent in efflux inhibitor counter-screen; shares compounds with Efflux pump inh; S. cerevisiae AD/pABC3, compound fluorescence, flow cytometry; fluorescence ratio to DMSO, % at 10 µM; actives 4% (n = 1,700); AID 588517;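 active = fluorescence ratio to DMSO above its plate's cutoff, the plate mean ratio plus 5 SD, cut at about 210% in these data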;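 note: unstained yeast with no Nile Red so the signal is compound autofluorescence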
Mdr1 pump inh = blocks the Candida albicans Mdr1 efflux pump in yeast. shares compounds with Efflux pump inh. S. cerevisiae AD/CaMDR1, Nile Red efflux, flow cytometry. inhibition, % at 10 µM. actives 1% (n = 1,700). AID 588518; in the data active = inhibition above about 26%;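 note: 0% = DMSO vehicle and 100% = reference inhibitor; higher means more Nile Red retained so more efflux inhibition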
Cdr2 pump inh = blocks the Candida albicans Cdr2 efflux pump in yeast; shares compounds with Efflux pump inh; S. cerevisiae AD/CaCDR2, Nile Red retention, flow cytometry; Nile Red retention ratio vs DMSO, % at 10 µM; actives 4% (n = 1,700); AID 588520; in the data active = Nile Red retention ratio vs DMSO above about 190%;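 note: higher ratio means more blocking of Cdr2 efflux of the dye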
CaCdr1 efflux inh = Candida Cdr1 efflux pump inhibition; inhibition, % at 10 µM; AID 588522; S. cerevisiae AD/CaCDR1, Nile Red efflux, flow cytometry; shares compounds with Efflux pump inh; actives 1% (n = 1,700);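 active = inhibition above the screen-wide mean plus twice its standard deviation, cut at about 32% in these data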
* hit, by the source's call; i = inactive; · = no result shown; + = active, no number. In the library only some 2.1% were active in any assay of this set; here they are far more common.

SMILES | Cardiac RTF inh | SUMO Mot1 rescue | cardiac RTF act | UCH37 DUB inh | Efflux pump inh | ARNT-TACC3 inh | Yeast cmpd fluor | Mdr1 pump inh | Cdr2 pump inh | CaCdr1 efflux inh
CCn1c(N=Cc2ccc(OC)cc2O)nc2ccccc21 | · | · | · | 0 | · | · | · | · | · | ·
CCOc1ccc(/C=N/NC(=O)c2ccccc2O)cc1CN1CC2CC(C1)c1cccc(=O)n1C2 (centres undefined) | -9 | 99 | -4 | · | 0.8* | · | 85 | 0 | 104 | 0
CCc1ccc([C@@H]2CC=C(C(=O)O)[C@H](c3ccc(C)cc3)N2S(=O)(=O)c2ccc(C)cc2)cc1 | 0 | · | -15 | 5 | -1 | 16 | · | · | · | ·
O=C(NC1CCCc2c1cnn2-c1ccccc1F)c1ccccn1 (centres undefined) | -2 | 33 | -9 | 0 | 0 | 16 | 106 | 0 | 105 | 0
CC1(C)Cc2c(cnn2-c2ccc(F)cc2)C(NC(=O)c2cnccn2)C1 (centres undefined) | -5 | 206 | -1 | 1 | 6.2* | 2 | 98 | 0 | 100 | 0
Cc1cccc(NN=C(C=NN)C(=O)c2ccc(Br)cc2)c1 | · | · | · | 4 | · | · | · | · | · | ·
Clc1cncc(Cl)c1NN=Cc1ccccc1 | · | · | · | 6 | · | · | · | · | · | ·
O=C(O)CNS(=O)(=O)c1ccc2c3c(cccc13)C(=O)N2 | -2 | -4 | -7 | -426 | 0.7* | 10 | 111 | 0 | 100 | 0
CC1CC(C)CN(CCCNC(=O)CN2C(=O)CSc3ccc(S(=O)(=O)N4CCCCC4)cc32)C1 (centres undefined) | -9 | 1 | -3 | -2 | 0.6* | -30 | 99 | 0 | 109 | 0
O=C(Cn1nc(-c2ccc(F)cc2)ccc1=O)Nc1ccc(C(=O)NC2CC2)cc1 | 2 | 8 | -6 | 0 | 0.4* | -4 | 81 | 0 | 89 | 0
C/C(=N\NC(=O)c1ccccc1OCc1ccc(F)cc1)c1ccccn1 | -3 | 16 | 2 | · | 0 | 21 | · | · | · | ·
O=c1cc(CN2CCCCCC2)nc2sccn12 | 1 | 147 | 0 | · | 0 | 4 | · | · | · | ·
O=C(NCc1ccco1)c1cc(-c2ccccc2)on1 | -2 | -9 | -4 | 3 | 0 | -10 | · | · | · | ·
Cc1c(C(=O)Nc2nc(-c3ccccn3)cs2)oc2ccccc12 | -7 | 47 | 0 | -8 | 1 | · | · | · | · | ·
COc1ccc(C(=O)NCc2ccc(Cl)c(Cl)c2)cc1OC | -3 | -9 | 10 | 1 | 11* | 7 | 87 | 0 | 89 | 0
O=C(CCc1ccccc1)NC(=S)Nc1ccc(S(=O)(=O)N2CCOCC2)cc1 | -11 | 3 | -3 | 3 | 8.0* | 16 | 104 | 0 | 99 | 0
Cc1ccc(CSCC(=O)NN=Cc2sccc2C)cc1 | · | · | · | -2 | · | · | · | · | · | ·
Cc1ccc2nc(-c3ccccc3)cc(C(=O)N3CCN(S(=O)(=O)c4c(C)noc4C)CC3)c2c1 | 6 | 10 | 0 | 1 | 1.1* | 8 | 104 | 0 | 103 | 0
Cc1ccc(C2/C(=C(/O)c3ccc(Cl)cc3)C(=O)C(=O)N2CC2CCCO2)o1 (centres undefined) | 0 | -3 | -3 | 1 | 0 | -6 | · | · | · | ·
CCCc1n[nH]c2c1C(=NO)CC(c1ccccc1)C2 (centres undefined) | · | · | · | 3 | · | · | · | · | · | ·
CN1CCN(c2ccc(C(=O)c3ccc(Br)cc3)cc2[N+](=O)[O-])CC1 | -9 | -10 | -4 | 8 | 33* | 25 | 104 | 0 | 92 | 0
CC(=O)Nc1ccc(NC(=O)C(=O)NN=Cc2cccnc2)cc1 | · | · | · | -13 | · | · | · | · | · | ·
COCCCNC(=O)CC(=O)NN=Cc1ccc(SC)cc1 | · | · | · | 1 | · | · | · | · | · | ·
CCOC(=O)C(=NNc1cc(Cl)ccc1Cl)N1CCN(CC)CC1 | · | · | · | 7 | · | · | · | · | · | ·
O=S1(=O)N=C(N(CCO)N=Cc2ccccc2)c2ccccc21 | · | · | · | 5 | · | · | · | · | · | ·
SMILES | Cardiac RTF inh | SUMO Mot1 rescue | cardiac RTF act | UCH37 DUB inh | Efflux pump inh | ARNT-TACC3 inh | Yeast cmpd fluor | Mdr1 pump inh | Cdr2 pump inh | CaCdr1 efflux inh
Cc1c(CCOC(=O)C23CC4CC(CC(C)(C4)C2)C3)sc[n+]1Cc1ccccc1 | -7 | -14 | 0 | 4 | 1.2* | 2 | 114 | 1 | + | 0
CCN(CC)c1nc(-c2ccccn2)nc(-c2ccccc2)c1C#N | 10 | 1 | -2 | 0 | 0 | 0 | · | · | · | ·
CC(=O)OCCn1c2nc(=O)[nH]c(=O)c-2nc2cc(C)c(C)cc21 | i | -13 | + | 14 | 0.7* | 5 | 121 | 0 | 137 | 1
CCCC=NNC(=O)c1ccccc1O | · | · | · | -13 | · | · | · | · | · | ·
Cc1cccc(-n2ccnc2CN2CCN(C3CCCC3)C(CCO)C2)c1 (centres undefined) | -8 | -33 | -1 | 3 | 0 | 2 | · | · | · | ·
COc1ccccc1-c1sc2ccccc2c1-c1ccc(OCCN2CCOCC2)cc1 | -1 | · | -4 | -7 | 0 | 3 | 109 | 0 | 100 | 0
Oc1[nH]c2ccccc2c1C=NN1CCCCC1 | · | · | · | 11 | · | · | · | · | · | ·
Cc1ccc(-n2c(C)cc(/C([O-])=C(/C(=S)Nc3ccc(F)c(Cl)c3)[n+]3ccccc3)c2C)cc1 | -11 | -18 | 2 | 7 | 0.9* | -4 | 101 | 0 | 94 | 0
Cn1cnc(S(=O)(=O)N2CC[C@H]3[C@H](CO)Nc4ccc(-c5ccccc5)cc4[C@H]32)c1 | · | · | · | · | · | 4 | · | · | · | ·
Cc1cccc(NC(=O)CNC(=O)Cc2ccc(S(=O)(=O)N3CCOCC3)s2)c1C | -1 | -6 | 0 | 2 | 0 | · | · | · | · | ·
COc1ccc(NC(=S)NNC(=O)Cn2nc([N+](=O)[O-])cc2C)cc1 | -4 | 18 | -8 | 1 | 0 | -4 | · | · | · | ·
O=C1C(=O)N(CC2CCCO2)C(c2ccccc2[N+](=O)[O-])/C1=C(/O)c1ccccc1 (centres undefined) | 0 | -20 | 0 | 9 | 1.4* | 1 | 85 | 0 | 96 | 0
CC(C)=C1C2CCC1C1C(=O)N(c3nc(-c4ccc(C(C)C)cc4)c(C)s3)C(=O)C21 (centres undefined) | -7 | -13 | 6 | -1 | 0.4* | -2 | 105 | 0 | 99 | 0
CC(=O)c1ccc(N(C(=O)CNC(=O)c2ccco2)C(C(=O)NC2CCCC2)c2ccc(C)o2)cc1 (centres undefined) | -10 | 1 | -2 | 3 | 0 | 2 | · | · | · | ·
CCC(C)c1ccc(C(C)NC(=S)NC2CCCCC2)cc1 (centres undefined) | -2 | 15 | -3 | · | 1.5* | -4 | 99 | 0 | 95 | 0
CC(CC(=O)Nc1cc(Cl)ccc1Cl)=NNC(=O)c1ccco1 | · | · | · | 1 | · | · | · | · | · | ·
COc1ccc(S(=O)(=O)N2CCOC2CNC(=O)C(=O)NCc2ccccc2Cl)cc1 (centres undefined) | 0 | -8 | -1 | 2 | -3 | -5 | 98 | 0 | 101 | 0
